TRPC4 agonist – activators of mouse TRPC4 channel, primary screen, Fluo4 calcium, HEK293 TRPC4beta/mu-opioid cells | Short transient receptor potential channel 4 (Mus musculus), Q9QUQ5 | hit rate 0.49% among 310,000 | Fluo4 calcium fluorescence; stronger effect = higher value | B-score at 10 µM | AID 2237, 2010;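 active means B-score above 5 SD of library B-scores, and initial fluorescence ratio not above library mean plus 5 SD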;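 further: positive B-score marks a calcium rise read as TRPC4 activation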
Target sequence (Q9QUQ5 whole entry, looked up): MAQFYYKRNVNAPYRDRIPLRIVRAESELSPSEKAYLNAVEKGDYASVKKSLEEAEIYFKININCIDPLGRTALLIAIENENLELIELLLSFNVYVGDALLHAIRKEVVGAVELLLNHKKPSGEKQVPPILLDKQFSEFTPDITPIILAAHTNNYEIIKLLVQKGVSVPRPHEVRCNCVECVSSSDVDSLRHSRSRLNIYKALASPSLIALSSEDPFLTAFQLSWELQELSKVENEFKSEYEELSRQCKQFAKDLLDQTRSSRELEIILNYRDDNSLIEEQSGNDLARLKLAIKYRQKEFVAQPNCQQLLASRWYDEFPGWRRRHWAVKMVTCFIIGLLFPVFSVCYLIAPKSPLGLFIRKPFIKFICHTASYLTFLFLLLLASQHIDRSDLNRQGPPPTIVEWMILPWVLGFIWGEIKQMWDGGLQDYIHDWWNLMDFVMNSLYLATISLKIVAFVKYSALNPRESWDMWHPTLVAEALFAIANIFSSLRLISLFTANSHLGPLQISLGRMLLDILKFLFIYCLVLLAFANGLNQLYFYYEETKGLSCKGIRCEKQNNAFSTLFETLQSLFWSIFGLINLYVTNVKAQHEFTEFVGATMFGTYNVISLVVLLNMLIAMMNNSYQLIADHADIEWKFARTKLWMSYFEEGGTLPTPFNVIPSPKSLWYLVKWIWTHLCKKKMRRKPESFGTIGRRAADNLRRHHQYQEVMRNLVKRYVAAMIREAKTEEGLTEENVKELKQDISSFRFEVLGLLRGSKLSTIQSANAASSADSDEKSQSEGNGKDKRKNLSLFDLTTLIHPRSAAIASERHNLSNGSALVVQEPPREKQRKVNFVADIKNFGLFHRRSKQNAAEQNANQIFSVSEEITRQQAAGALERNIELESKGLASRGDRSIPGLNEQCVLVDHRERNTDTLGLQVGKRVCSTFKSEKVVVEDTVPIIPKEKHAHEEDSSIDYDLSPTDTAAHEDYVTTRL
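System: HEK293 cells stably co-expressing mouse TRPC4beta and mu-opioid receptor; Schedule: Fluo4 dye loading 45 min at room temperature, 110 s recording; Detection: Fluo4 fluorescence, kinetic; Evaluation: B-scored integrated calcium fluorescence ratio; Controls: buffer (low) and maximal DAMGO (high).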
TRPC6 inhibitor – mouse TRPC6 channel inhibitors, primary screen, cell-based, HEK293, membrane potential dye; Short transient receptor potential channel 6 (Mus musculus), Q61143; hit rate 1.1% among 310,000; B-score at 10 µM; ACh-evoked depolarization; stronger effect = lower value; AID 2553, 2010;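 active means B-score under library mean minus 3 SD, initial fluorescence not abnormally high, positive integrated signal ratio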;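 further: B-score derived from integrated fluorescence ratio over the kinetic read; more negative B-score means stronger inhibition of depolarization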
TRPC6 act – mouse TRPC6 channel activators, primary screen, cell-based, HEK293, membrane potential dye; HEK293-TRPC6 membrane potential dye fluorescence; stronger effect = higher value; AID 2550, 2010; Short transient receptor potential channel 6 (Mus musculus), Q61143; hit rate 0.13% among 310,000; B-score at 10 µM;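 active means B-score of the integrated fluorescence ratio above library mean plus 3 SD, and starting fluorescence ratio within library mean plus 5 SD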;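 further: higher score means more depolarization so channel activation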
TRPC4 inh – inhibitors of mouse TRPC4 channel, primary screen, Fluo4 calcium, HEK293 TRPC4beta/mu-opioid cells. B-score at 10 µM. DAMGO-evoked Fluo4 calcium flux; stronger effect = lower value. Short transient receptor potential channel 4 (Mus musculus), Q9QUQ5. hit rate 0.39% among 300,000;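 active means B-score over 3 SD under the library average, no early fluorescence shift, positive overall ratio signal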
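Material: HEK293 cells with stable TRPC4beta plus mu-opioid receptor expression; probe or stimulus: DAMGO in two steps, submaximal then maximal; technique: Fluo4 calcium fluorescence by kinetic imaging, 5 s 1 Hz baseline; measure: integrated fluorescence ratio relative to baseline, converted to per-well B score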
TRPC4 PAM – positive allosteric modulators of TRPC4, primary screen, cell-based, mouse TRPC4beta, HEK293 mu-opioid, Fluo-4 calcium. Short transient receptor potential channel 4 (Mus musculus), Q9QUQ5. DAMGO EC20, Fluo-4 Ca2+ flux; stronger effect = higher value. B-score at 10 µM. hit rate 0.42% among 310,000;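 active means B-score of calcium response area above 5 SD of library B-scores, with initial fluorescence ratio within 5 SD of library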
TRPC4 spec 2 – second selectivity test of TRPC6 inhibitors: effect on mouse TRPC4; shares compounds with TRPC6 inhibitor; HEK293 TRPC4/MOR, membrane potential dye fluorescence; channel activated by saturating DAMGO dose; inhibition, % at 10 µM; hit rate 42% among 920; AID 2776;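 active means compounds whose fluorescence signal differed from control wells by over 3 SD, either direction, in both duplicate plates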
TRPC4 spec – mouse TRPC4 modulation by TRPC6 hits, confirmation, selectivity assay for TRPC6 inhibitor project, cell-based, HEK293 TRPC4/mu-opioid, membrane potential dye; shares compounds with TRPC6 inhibitor; AID 2777, 2010; activity change, negative = inhibition, % at 10 µM; hit rate 61% among 920; membrane potential fluorescence;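 active means rise or fall in signal beyond 3 SD of buffer-only wells in both replicate plates, either sign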;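 further: integrated kinetic ratio of fluorescence range over baseline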
HEK293 MPD ctr 2-1 – nonspecific membrane potential effects, parental HEK293, confirmation, counter-screen for TRPC6 inhibitor project, cell-based, second counter screen | signal change vs control, % at 10 µM | shares compounds with TRPC6 inhibitor | parental HEK293 membrane potential dye fluorescence; maximal acetylcholine challenge after compound addition | AID 2779, 2010 | hit rate 31% among 920;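 active means membrane potential signal moving either way by over 3 SD of the maximum-effect control, in both duplicate plates, meaning non-specific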
HEK293 MPD ctr-1 – membrane potential modulation in parental HEK293, confirmation, counter-screen for TRPC6 inhibitor project, cell-based. membrane potential signal change, % at 10 µM. hit rate 60% among 920. parental HEK293 membrane potential dye fluorescence. shares compounds with TRPC6 inhibitor;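 active means membrane potential signal shifting up or down by more than 3 SD of buffer-only wells, on both duplicate plates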
HEK293 MPD ctr-2 – parental HEK293 membrane potential modulation, confirmation, counter-screen for TRPC6 modulator project, cell-based; membrane potential dye fluorescence; shares compounds with TRPC6 inhibitor; AID 488924, 2010; hit rate 51% among 2,400; membrane potential signal change, % at 10 µM;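 active means membrane potential signal moves up or down beyond 5 SD from buffer-only wells, on both duplicate plates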
HEK293 MPD ctr 2-2 – parental HEK293 nonspecific activity of TRPC6 modulators, second screen. shares compounds with TRPC6 inhibitor. membrane potential dye fluorescence; after compound, maximal acetylcholine stimulation. inhibition, % at 10 µM. hit rate 14% among 2,400. AID 488926;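 active means membrane potential signal drops by more than 5 SD from the mean control signal, in both duplicate plates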
TRPC4 ctr mod – TRPC4 modulation by TRPC6 hit compounds, confirmation, selectivity assay for TRPC6 modulator project, cell-based, HEK293 TRPC4/mu-opioid, membrane potential dye, mouse | shares compounds with TRPC6 inhibitor | membrane potential fluorescence | percent change from control (negative = decrease, positive = increase), % at 10 µM | hit rate 69% among 2,400 | AID 488927, 2010;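 active means membrane potential signal moved up or down beyond 5 SD of buffer control wells, in both duplicate plates, actives on both sides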
TRPC4/MOR inh 2 – second check of whether TRPC6 modulators also affect mouse TRPC4 | shares compounds with TRPC6 inhibitor | HEK293 TRPC4/mu-opioid, membrane potential dye fluorescence; stimulated with maximal-effect DAMGO | inhibition, % at 10 µM | hit rate 55% among 2,400 | AID 488928;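 active means drop in membrane potential signal beyond 5 SD of the control wells in both duplicate plates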;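 further: TRPC4 counter screen for TRPC6 hits run under conditions tuned for TRPC6 not TRPC4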
TRPC6 inh conf – mouse TRPC6 channel inhibitors, confirmation, HEK293 cells, membrane potential dye, duplicate; hit rate 43% among 3,300; inhibition, % at 10 µM; shares compounds with TRPC6 inhibitor; AID 488960, 2010; ACh-evoked depolarization;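 active means fluorescence ratio falls more than 5 SD below the full-stimulation control mean, in both duplicate runs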;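 further: integrated fluorescence ratio of peak minus minimum over baseline after agonist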
TRPC6 act conf – mouse TRPC6 channel activators, confirmation, HEK293 cells, membrane potential dye, duplicate; HEK293-TRPC6 membrane potential dye fluorescence, FDSS; activation, % at 10 µM; shares compounds with TRPC6 inhibitor; hit rate 11% among 2,800; AID 488961, 2010;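 active means ratio signal rise beyond 5 SD above unstimulated control wells' mean, seen in both duplicate runs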
Each line names hits and unclear results; the compound was inactive in the other large screens (follow-up assays come after a bar, where shown). An excerpt weighted towards active compounds, which were near 2.3% of everything screened.

Cc1ccc(S(=O)(=O)N2CCN(Cc3ccccc3)CC2)c(C)c1N(C)S(=O)(=O)c1ccccc1	none
COC(=O)c1ccc(NC2(C#N)C(=O)Nc3ccccc32)cc1 (configuration not stated)	TRPC6 inhibitor -8.5 | TRPC4 spec 2 inactive | TRPC4 spec inactive | HEK293 MPD ctr 2-1 inactive | HEK293 MPD ctr-1 inactive | TRPC6 inh conf 88%
Oc1cccc(/C=N/N(Cc2ccccc2)c2ccccc2)c1	none
COc1cccc2sc3ccc(C#CC4(N)CCCCC4)cc3c(=O)c12	TRPC6 inhibitor -9.23 | TRPC4 spec 2 59.0% | TRPC4 spec -14.6% | HEK293 MPD ctr 2-1 inactive | HEK293 MPD ctr-1 -228.0% | TRPC6 inh conf 57.0% | TRPC6 act conf inactive
Cc1ccc(S(=O)(=O)CCC(=O)NCCC2=CCCCC2)cc1	none
Cn1ccnc1C1CCCCN1Cc1nc(Cc2cccc(C(F)(F)F)c2)no1 (configuration not stated)	TRPC6 inhibitor -5.3 | HEK293 MPD ctr-2 136.5% | HEK293 MPD ctr 2-2 inactive | TRPC4 ctr mod 32.0% | TRPC4/MOR inh 2 27.0% | TRPC6 inh conf inactive
Cc1ccc2ncnc(NCCCN3CCOCC3)c2c1	none
C=CC#CC[N+]1(CC#Cc2ccccc2)CCOCC1	none
CC1CCCN(Cc2c(O)ccc3c(=O)c(-c4nc5ccccc5s4)c(N)oc23)C1 (configuration not stated)	TRPC6 inhibitor -5.8 | HEK293 MPD ctr-2 inactive | HEK293 MPD ctr 2-2 inactive | TRPC4 ctr mod inactive | TRPC4/MOR inh 2 48% | TRPC6 inh conf inactive | TRPC6 act conf inactive
CN(C)c1cc[n+](CC[n+]2ccc(N(C)C)cc2)cc1	TRPC6 inhibitor -5.5 | HEK293 MPD ctr-2 -234% | HEK293 MPD ctr 2-2 inactive | TRPC4 ctr mod -42% | TRPC4/MOR inh 2 40% | TRPC6 inh conf 52% | TRPC6 act conf inactive
CC(=O)Nc1c(-c2ccccc2)nc2ccc(Cl)cn12	none
Fc1ccc(Cn2nnc3ccccc32)cc1	TRPC6 inhibitor -7.91 | TRPC4 spec 2 inactive | TRPC4 spec inactive | HEK293 MPD ctr 2-1 inactive | HEK293 MPD ctr-1 -0.6% | TRPC6 inh conf inactive | TRPC6 act conf inactive
CC(=O)c1ccc(N2CCN(C(=O)CCC(=O)Nc3ccc4nc(N5CCN(C)CC5)cc(C)c4c3)CC2)cc1	TRPC6 act 13 | HEK293 MPD ctr-2 inactive | HEK293 MPD ctr 2-2 inactive | TRPC4 ctr mod 16% | TRPC4/MOR inh 2 inactive | TRPC6 inh conf inactive | TRPC6 act conf inactive
COCCOC(=O)c1nccnc1C(=O)Nc1ccc(S(=O)(=O)N2CCOCC2)cc1	TRPC6 inhibitor -6.2 | HEK293 MPD ctr-2 inactive | HEK293 MPD ctr 2-2 inactive | TRPC4 ctr mod inactive | TRPC4/MOR inh 2 inactive | TRPC6 inh conf inactive | TRPC6 act conf inactive
CN(C)CCCN(C(=O)CCc1ccccc1)c1nc2ccc(Br)cc2s1	none
COc1ccc2ccccc2c1CNCc1ccc(C)cc1	TRPC6 inhibitor -8 | TRPC4 spec 2 50% | TRPC4 spec 52% | HEK293 MPD ctr 2-1 inactive | HEK293 MPD ctr-1 22% | TRPC6 inh conf 62%
Cc1[nH]n(-c2ccccc2)c(=O)c1N=Nc1ccc2c(c1)OCCO2	none
C=CCn1nnc2sc3c(c2c1=O)CCC(C)C3 (configuration not stated)	none
C/C(N)=C(/C#N)C(=O)COC(=O)c1ccncc1	none
CN(C)CCCNc1c2c(nc3cc(-c4cccc(F)c4)nn13)CCC2	TRPC4 agonist 123, TRPC6 inhibitor -7.27 | HEK293 MPD ctr-2 inactive | HEK293 MPD ctr 2-2 126.5% | TRPC4 ctr mod -20.5% | TRPC4/MOR inh 2 51.5% | TRPC6 inh conf 78.5% | TRPC6 act conf inactive
CN1CCCC1CCNc1ccc2c(=O)c3ccccc3oc2c1 (configuration not stated)	TRPC6 inhibitor -9.5 | TRPC4 spec 2 74% | TRPC4 spec -10% | HEK293 MPD ctr 2-1 inactive | HEK293 MPD ctr-1 inactive | TRPC6 inh conf inactive | TRPC6 act conf inactive
COc1cnc(-c2ccccn2)nc1N(C)C	TRPC6 inhibitor -5.2 | HEK293 MPD ctr-2 -76% | HEK293 MPD ctr 2-2 inactive | TRPC4 ctr mod -16% | TRPC4/MOR inh 2 inactive | TRPC6 inh conf inactive | TRPC6 act conf inactive
CS(=O)(=O)N1c2ccccc2[C@]2(Br)C[C@H]3C(=O)N[C@@H](Cc4ccccc4)C(=O)N3[C@H]12	none
